These results are taken from ChEMBL document CHEMBL1134779, “Synthesis and characterization of the antitumor activities of analogues of meridine, a marine pyridoacridine alkaloid” (J Med Chem, 2001).

The subject of one assay is A-427. The experiment in a line: In vitro inhibition of A-427 (human lung cancer) cell growth. Type of assay: functional, cell-based. The procedure, abridged:
(§1)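 Human cancer lines from ATCC, grown at 37 °C in sealed dishes in Eagle's MEM with 5% FCS. Cells were seeded at 40000 cells/mL and plated for 24 h before drug exposure. Six concentrations from 10^-5 to 10^-10 M were tested. Growth was read by MTT reduction to formazan at 570 nm (reference 630 nm), in sextuplicate. IC50 is the concentration giving 50% growth reduction versus control.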

Another assay relates to A549. Nature of the assay: In vitro inhibition of A549 (human lung cancer) cell growth. Type of assay: functional, cell-based. The procedure, abridged: as §1
In another assay the test system is J82. The experiment in a line: In vitro inhibition of J82 (human bladder cancer) cell growth. The assay is classed as functional, cell-based. The procedure, abridged:
as §1

Another assay has as its system MCF7. Nature of the assay: In vitro inhibition of MCF-7 (human breast cancer) cell growth. The assay is classed as functional, cell-based. An outline of the steps:
as §1

A further assay deals with PC-3. Nature of the assay: In vitro inhibition of PC-3 (human prostate cancer) cell growth. Type of assay: functional, cell-based. The procedure, abridged:
as §1

Assay [1] can be described thus: In vitro inhibition of T24 (human bladder cancer) cell growth. The assay is classed as functional, cell-based. The conditions noted are these: T-24. The procedure, abridged: as §1
Assay [2] has as its system T47D. The experiment in a line: Ctotoxic related antitumor activity against human cancer cell lines T-47 D. The assay is classed as functional, cell-based. An outline of the steps: as §1
A further assay deals with U373 MG. Nature of the assay: In vitro inhibition of U-373 MG (human glioblastoma) cell growth. Type of assay: functional, cell-based, U-373MG ATCC. The procedure, abridged: as §1
A further assay relates to HCT-15. The experiment in a line: In vitro inhibition of HCT-15 (human colon cancer) cell growth. The assay is classed as functional, cell-based. The procedure, abridged:
as §1

The next assay deals with LoVo. Nature of the assay: In vitro inhibition of LoVo (human colon cancer) cell growth. Type of assay: functional, cell-based. An outline of the steps: as §1
In another assay the test system is U-87 MG. The experiment in a line: In vitro inhibition of U-87 MG (human glioblastoma) cell growth. The assay is classed as functional, cell-based, U-87MG ATCC. An outline of the steps: as §1
The subject of another assay is SW1088 (human). The experiment in a line: In vitro inhibition of SW1088 (human astrocytoma) cell growth.
Assay [3] deals with T47D. The experiment in a line: In vitro inhibition of T-47D (human breast cancer) cell growth. The assay is classed as functional, cell-based. The procedure, abridged: as §1

For the compound `CCOC(=O)c1cnc2c(c1)C(=O)c1c(-c3ccccc3NC(=O)C(F)(F)F)ccnc1C2=O`, the IC50 (as a rule, the concentration that inhibits the measured activity by half) with A-427 worked out at 600 nM; in the assay on A549, 90 nM; in the assay on J82, 5200 nM; in the assay with MCF7, 500 nM; in the assay on PC-3 it was 1300 nM; in [1], 600 nM. For the same compound, the IC50 in the assay on T47D [2] was 2600 nM; in the assay with U373 MG it was 400 nM; in the assay with HCT-15, 100 nM; in the assay on LoVo, 800 nM; in the assay on U-87 MG, 80 nM; with SW1088 (human), 800 nM.
On to `O=C1c2nccc(Cl)c2C(=O)c2c(-c3ccccc3[N+](=O)[O-])ccnc21`, for which the half-inhibitory concentration (IC50) turned out to be 3500 nM in the assay on A-427; 900 nM in the assay with A549; 500 nM with J82; 1800 nM in the assay with MCF7; 5000 nM with PC-3; 5500 nM in assay [1]. In addition, the IC50 turned out to be 800 nM in the assay with T47D [3]; 4800 nM in the assay on U373 MG; 2800 nM in the assay on HCT-15; 3900 nM with LoVo; 2000 nM in the assay with U-87 MG; 5400 nM in the assay on SW1088 (human).
As to `Nc1ccnc2c1-c1nc3ccccc3c3ccnc(c13)C2=O`, the IC50 with A-427 was 60 nM; in the assay on A549 it was 80 nM; in the assay on J82, 700 nM; with MCF7, 90 nM; in the assay on PC-3 it was 500 nM; in [1], 70 nM. The IC50 in the assay on T47D [3] came to 600 nM; in the assay with U373 MG, 100 nM; in the assay on HCT-15, 300 nM; in the assay on LoVo, 90 nM; in the assay on U-87 MG, 70 nM; in the assay with SW1088 (human) it was 80 nM.
As to `COc1ccnc2c1C(=O)c1c(-c3ccccc3[N+](=O)[O-])ccnc1C2=O`, the IC50 in the assay with A-427 stood at 700 nM; with A549 it was 20 nM; with J82 it was 400 nM; with MCF7 it was 50 nM; in the assay on PC-3, 3100 nM; in [1], 20 nM. In addition, the IC50 in the assay with T47D [3] was 5100 nM; in the assay on U373 MG it was 30 nM; in the assay on HCT-15 it was 90 nM; in the assay with LoVo, 50 nM; in the assay with U-87 MG it was 9 nM; with SW1088 (human), 3900 nM.
Turning to `CC(=O)Nc1ccnc2c1C(=O)c1c(-c3ccccc3NC(=O)C(F)(F)F)ccnc1C2=O`, the IC50 amounted to 60 nM with A-427; 70 nM in the assay on A549; 3500 nM in the assay on J82; 90 nM in the assay on MCF7; 2700 nM with PC-3; 400 nM in assay [1]. Further, the IC50 in the assay on T47D [3] came out at 300 nM; with U373 MG, 90 nM; with HCT-15 it was 90 nM; in the assay on LoVo, 70 nM; in the assay on U-87 MG, 60 nM; in the assay on SW1088 (human) it was 90 nM.
On to `CN(C)c1ccnc2c1-c1nc3ccccc3c3ccnc(c13)C2=O`, for which the IC50 in the assay on A-427 is 60 nM; with A549, 60 nM; in the assay with J82, 1300 nM; with MCF7 it was 80 nM; with PC-3, 600 nM; in [1], 200 nM. For the same compound, the IC50 in the assay with T47D [3] was found to be 500 nM; in the assay on U373 MG, 80 nM; in the assay with HCT-15, 70 nM; with LoVo, 80 nM; with U-87 MG it was 50 nM; with SW1088 (human) it was 100 nM.
Consider `O=C1c2nccc([N+](=O)[O-])c2-c2nc3ccccc3c3ccnc1c23`, for which the IC50 is 2400 nM with A-427; 800 nM in the assay on A549; 500 nM in the assay on J82; 70 nM in the assay on MCF7; 4200 nM in the assay on PC-3; 700 nM in assay [1]. Further, the IC50 in the assay with T47D [3] amounted to 600 nM; with U373 MG it was 90 nM; in the assay on HCT-15, 600 nM; in the assay on LoVo, 90 nM; in the assay on U-87 MG, 70 nM; in the assay on SW1088 (human) it was 5500 nM.
Regarding `CN(C)c1ccnc2c1C(=O)c1c(-c3ccccc3NC(=O)C(F)(F)F)ccnc1C2=O`, the IC50 in the assay on A-427 was determined as 70 nM; with A549, 60 nM; in the assay with J82, 2000 nM; in the assay on MCF7, 100 nM; in the assay with PC-3, 600 nM; in assay [1], 300 nM. Besides, the IC50 with T47D [3] was determined as 700 nM; with U373 MG, 300 nM; in the assay on HCT-15, 200 nM; in the assay with LoVo, 100 nM; with U-87 MG, 60 nM; in the assay on SW1088 (human) it was 400 nM.
